Measured values published in ChEMBL document CHEMBL3779892, “Increasing the binding affinity of VEGFR-2 inhibitors by extending their hydrophobic interaction with the active site: Design, synthesis and biological evaluation of 1-substituted-4-(4-methoxybenzyl)phthalazine derivatives” (Eur J Med Chem, 2016).

How the values were obtained:
Assay type in all cases: functional
[1] = test system: MDA-MB-468; test: Growth inhibition of human MDA-MB-468 cells at 10 uM after 48 hrs by sulforhodamine B assay; conditions: MDA-MB-468, 48 h, read-out: GI
In short: (§1)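 Run at NCI on the 60-line panel. Cells grown in RPMI 1640 with 5% FBS and 2 mM L-glutamine, plated at 5000–40,000 cells/well by doubling time, and held 24 h at 37 °C before dosing. Drug (DMSO stock) given at a single final 10 µM in triplicate wells for 48 h. Adherent cells fixed with cold TCA (10% final), suspension cells with 16% TCA. SRB stain read at 515 nm. Percent growth from Tz, C and Ti.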

[2] = test system: MDA-MB-231; test: Growth inhibition of human MDA-MB-231 cells at 10 uM after 48 hrs by sulforhodamine B assay; conditions: MDA-MB-231, 48 h, read-out: GI; in short: as §1
[3] = test system: CCRF-CEM; test: Growth inhibition of human CCRF-CEM cells at 10 uM after 48 hrs by sulforhodamine B assay; conditions: read-out: GI; in short: as §1
[4] = test system: SR; test: Growth inhibition of human SR cells at 10 uM after 48 hrs by sulforhodamine B assay; conditions: read-out: GI
In short: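 NCI-60 screen. Cells were grown in RPMI 1640 with 5% FBS and 2 mM L-glutamine, plated at 5000–40,000 cells/well and held 24 h at 37 °C, 5% CO2. Single 10 µM final dose from DMSO stock, triplicate wells, 48 h. Settled cells were fixed with 80% TCA (16% final) and stained with 0.4% SRB. Dye was solubilized in 10 mM Tris and read at 515 nm. Growth was calculated against time-zero and untreated wells.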

[5] = test system: A549; test: Growth inhibition of human A549 cells at 10 uM after 48 hrs by sulforhodamine B assay; conditions: A549, 48 h, read-out: GI; in short: as §1
[6] = Growth inhibition of human HOP92 cells at 10 uM after 48 hrs by sulforhodamine B assay; conditions: HOP-92, 48 h, read-out: GI; in short: as §1
[7] = test system: NCI-H226; test: Growth inhibition of human NCI-H226 cells at 10 uM after 48 hrs by sulforhodamine B assay; conditions: NCI-H226, 48 h, read-out: GI; in short: as §1
[8] = test system: NCI-H23; test: Growth inhibition of human NCI-H23 cells at 10 uM after 48 hrs by sulforhodamine B assay; conditions: NCI-H23, 48 h, read-out: GI; in short: as §1
[9] = test system: NCI-H460; test: Growth inhibition of human NCI-H460 cells at 10 uM after 48 hrs by sulforhodamine B assay; conditions: NCI-H460, 48 h, read-out: GI; in short: as §1
[10] = test system: NCI-H522; test: Growth inhibition of human NCI-H522 cells at 10 uM after 48 hrs by sulforhodamine B assay; conditions: NCI-H522, 48 h, read-out: GI; in short: as §1
[11] = Growth inhibition of human HCT116 cells at 10 uM after 48 hrs by sulforhodamine B assay; conditions: HCT-116, 48 h, read-out: GI; in short: as §1
[12] = Growth inhibition of human HCT15 cells at 10 uM after 48 hrs by sulforhodamine B assay; conditions: HCT-15, 48 h, read-out: GI; in short: as §1
[13] = test system: HT-29; test: Growth inhibition of human HT-29 cells at 10 uM after 48 hrs by sulforhodamine B assay; conditions: HT-29, 48 h, read-out: GI; in short: as §1
[14] = Growth inhibition of human SW620 cells at 10 uM after 48 hrs by sulforhodamine B assay; conditions: SW-620, 48 h, read-out: GI
In short: (§2)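 NCI-60 panel, adherent cells grown in RPMI 1640 with 5% FBS and 2 mM L-glutamine, plated at 5000–40,000 cells/well and preincubated 24 h at 37 °C, 5% CO2. 10 µM final compound from DMSO stock, triplicate wells, 48 h. Fixed with cold TCA (10% final, 60 min, 4 °C) and stained with 0.4% SRB. Absorbance read at 515 nm; growth calculated against time-zero and control wells.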

[15] = Growth inhibition of human SF268 cells at 10 uM after 48 hrs by sulforhodamine B assay; conditions: SF-268, 48 h, read-out: GI; in short: as §1
[16] = Growth inhibition of human SNB19 cells at 10 uM after 48 hrs by sulforhodamine B assay; conditions: SNB-19, 48 h, read-out: GI; in short: as §1
[17] = test system: U-251; test: Growth inhibition of human U251 cells at 10 uM after 48 hrs by sulforhodamine B assay; conditions: U-251, 48 h, read-out: GI; in short: as §2
[18] = Growth inhibition of human LOXIMVI cells at 10 uM after 48 hrs by sulforhodamine B assay; conditions: LOX IMVI, read-out: GI; in short: as §1
[19] = test system: Malme-3M; test: Growth inhibition of human MALME-3M cells at 10 uM after 48 hrs by sulforhodamine B assay; conditions: read-out: GI; in short: as §1
[20] = test system: M14; test: Growth inhibition of human M14 cells at 10 uM after 48 hrs by sulforhodamine B assay; conditions: M14, 48 h, read-out: GI; in short: as §1
[21] = test system: MDA-MB-435; test: Growth inhibition of human MDA-MB-435 cells at 10 uM after 48 hrs by sulforhodamine B assay; conditions: MDA-MB-435, 48 h, read-out: GI; in short: as §1
[22] = test system: SK-MEL-5; test: Growth inhibition of human SK-MEL-5 cells at 10 uM after 48 hrs by sulforhodamine B assay; conditions: SK-MEL-5, 48 h, read-out: GI; in short: as §1
[23] = Growth inhibition of human OVCAR3 cells at 10 uM after 48 hrs by sulforhodamine B assay; conditions: OVCAR-3, 48 h, read-out: GI; in short: as §1
[24] = Growth inhibition of human OVCAR5 cells at 10 uM after 48 hrs by sulforhodamine B assay; conditions: OVCAR-5, 48 h, read-out: GI; in short: as §1
[25] = Growth inhibition of human OVCAR8 cells at 10 uM after 48 hrs by sulforhodamine B assay; conditions: OVCAR-8, 48 h, read-out: GI; in short: as §1
[26] = Growth inhibition of human SKOV3 cells at 10 uM after 48 hrs by sulforhodamine B assay; conditions: SK-OV-3, 48 h, read-out: GI; in short: as §1
[27] = test system: A498; test: Growth inhibition of human A498 cells at 10 uM after 48 hrs by sulforhodamine B assay; conditions: A498, 48 h, read-out: GI; in short: as §1
[28] = test system: ACHN; test: Growth inhibition of human ACHN cells at 10 uM after 48 hrs by sulforhodamine B assay; conditions: read-out: GI; in short: as §1
[29] = Growth inhibition of human Caki1 cells at 10 uM after 48 hrs by sulforhodamine B assay; conditions: CAKI-1, 48 h, read-out: GI; in short: as §1
[30] = Growth inhibition of human RXF393 cells at 10 uM after 48 hrs by sulforhodamine B assay; conditions: RXF 393, 48 h, read-out: GI; in short: as §1
[31] = test system: SN12C; test: Growth inhibition of human SN12C cells at 10 uM after 48 hrs by sulforhodamine B assay; conditions: read-out: GI; in short: as §1
[32] = Growth inhibition of human UO31 cells at 10 uM after 48 hrs by sulforhodamine B assay; conditions: UO-31, 48 h, read-out: GI; in short: as §2
[33] = Growth inhibition of human PC3 cells at 10 uM after 48 hrs by sulforhodamine B assay; conditions: PC-3, 48 h, read-out: GI; in short: as §1
[34] = Growth inhibition of human Hs 578T cells at 10 uM after 48 hrs by sulforhodamine B assay; conditions: read-out: GI; in short: as §1

Structure (SMILES) | inhibition of growth at 10 µM [1] [%] | inhibition of growth at 10 µM [2] [%] | inhibition of growth at 10 µM [3] [%] | inhibition of growth at 10 µM [4] [%] | inhibition of growth at 10 µM [5] [%] | inhibition of growth at 10 µM [6] [%] | inhibition of growth at 10 µM [7] [%] | inhibition of growth at 10 µM [8] [%] | inhibition of growth at 10 µM [9] [%] | inhibition of growth at 10 µM [10] [%] | inhibition of growth at 10 µM [11] [%] | inhibition of growth at 10 µM [12] [%] | inhibition of growth at 10 µM [13] [%] | inhibition of growth at 10 µM [14] [%] | inhibition of growth at 10 µM [15] [%] | inhibition of growth at 10 µM [16] [%] | inhibition of growth at 10 µM [17] [%] | inhibition of growth at 10 µM [18] [%] | inhibition of growth at 10 µM [19] [%] | inhibition of growth at 10 µM [20] [%] | further results
COc1ccc(Cc2nnc(Nc3ccc(NC(=O)Nc4ccc(C#N)cc4)cc3)c3ccccc23)cc1 | < 30 | 63 | 47 | 43 | 36 | < 30 | < 30 | < 30 | 40 | 54 | 44 | 36 | 45 | < 30 | < 30 | 43 | 63 | 46 | 42 | 35 | inhibition of growth at 10 µM [21]: < 30%; inhibition of growth at 10 µM [22]: < 33%; inhibition of growth at 10 µM [23]: < 30%; inhibition of growth at 10 µM [24]: < 30%; inhibition of growth at 10 µM [25]: < 30%; inhibition of growth at 10 µM [26]: 37%; inhibition of growth at 10 µM [27]: 54%; inhibition of growth at 10 µM [28]: 48%; inhibition of growth at 10 µM [29]: < 30%; inhibition of growth at 10 µM [30]: 110%; inhibition of growth at 10 µM [31]: < 30%; inhibition of growth at 10 µM [32]: 44%; inhibition of growth at 10 µM [33]: 41%; inhibition of growth at 10 µM [34]: 105%
COc1ccc(Cc2nnc(Nc3ccc(NC(=O)Nc4ccccc4Cl)cc3)c3ccccc23)cc1 | < 30 | < 30 | < 30 | < 30 | < 30 | < 30 | < 30 | < 30 | < 30 | 33 | < 30 | < 30 | < 30 | < 30 | < 30 | < 30 | < 30 | < 30 | < 30 | < 30 | inhibition of growth at 10 µM [21]: < 30%; inhibition of growth at 10 µM [22]: < 30%; inhibition of growth at 10 µM [23]: < 30%; inhibition of growth at 10 µM [24]: < 30%; inhibition of growth at 10 µM [25]: < 30%; inhibition of growth at 10 µM [26]: < 30%; inhibition of growth at 10 µM [27]: 44%; inhibition of growth at 10 µM [28]: < 30%; inhibition of growth at 10 µM [29]: < 30%; inhibition of growth at 10 µM [30]: 48%; inhibition of growth at 10 µM [31]: < 30%; inhibition of growth at 10 µM [32]: < 30%; inhibition of growth at 10 µM [33]: < 30%; inhibition of growth at 10 µM [34]: < 30%
